Results taken from PubChem BioAssay AID2539 (The Scripps Research Institute Molecular Screening Center, 2010).
Activity calls are given as the source filed them.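 How the source made its calls: active means at least 50% inhibition of the cell reactive oxygen species light signal; inactive means the rest.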

Legend:
Test in all cases: NADPH oxidase isoform panel inhibitors – cell-based, HEK293 transfected, luminol chemiluminescence, powder samples, selectivity assay for NOX1 inhibitor project, late-stage follow-up (AID 2539)
[1] = molecular target: NADPH oxidase 2 (Homo sapiens) (UniProt P04839); conditions: HEK293 transfected NOX2/3/4, luminol ROS chemiluminescence; NOX2; at 10 µM; active compounds read high
Summary of the method: (§1)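 Assay system: Transfected HEK/293 cells expressing NOX2, NOX3 or NOX4 | Times: Compounds added 16 h post-transfection, 2 h before probe | Signal: Luminol/HRP chemiluminescence reporting cellular ROS | Dosing: Single compound dose of 10 µM | Also added: Luminol with horseradish peroxidase as ROS probe | Replication: Triplicate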

[2] = molecular target: NADPH oxidase 3 (Homo sapiens) (UniProt Q9HBY0); conditions: HEK293 transfected NOX2/3/4, luminol ROS chemiluminescence; NOX3; at 10 µM; active compounds read high
Summary of the method: as §1

[3] = molecular target: NADPH oxidase 4 (Homo sapiens) (UniProt Q9NPH5); conditions: HEK293 transfected NOX2/3/4, luminol ROS chemiluminescence; NOX4; at 10 µM; active compounds read high
Summary of the method: as §1

NADPH oxidase 4 (Homo sapiens), sequence (Q9NPH5 whole entry, looked up): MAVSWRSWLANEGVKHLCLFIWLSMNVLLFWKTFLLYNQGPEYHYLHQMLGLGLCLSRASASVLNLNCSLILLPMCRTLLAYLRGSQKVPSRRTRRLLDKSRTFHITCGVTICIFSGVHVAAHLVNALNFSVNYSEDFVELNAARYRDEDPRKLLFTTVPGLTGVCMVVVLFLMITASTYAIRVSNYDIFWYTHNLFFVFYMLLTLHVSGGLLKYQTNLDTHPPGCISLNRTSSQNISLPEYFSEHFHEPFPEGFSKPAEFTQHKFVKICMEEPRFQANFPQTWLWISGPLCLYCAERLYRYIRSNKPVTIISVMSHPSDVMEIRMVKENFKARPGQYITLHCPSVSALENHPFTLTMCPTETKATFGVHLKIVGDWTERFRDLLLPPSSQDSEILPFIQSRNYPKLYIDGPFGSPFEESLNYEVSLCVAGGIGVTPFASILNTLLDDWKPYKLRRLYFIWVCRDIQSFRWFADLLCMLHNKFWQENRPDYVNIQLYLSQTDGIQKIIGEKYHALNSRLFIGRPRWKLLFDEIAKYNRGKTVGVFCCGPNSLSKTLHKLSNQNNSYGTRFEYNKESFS
NADPH oxidase 2 (Homo sapiens), sequence (P04839 whole entry, looked up): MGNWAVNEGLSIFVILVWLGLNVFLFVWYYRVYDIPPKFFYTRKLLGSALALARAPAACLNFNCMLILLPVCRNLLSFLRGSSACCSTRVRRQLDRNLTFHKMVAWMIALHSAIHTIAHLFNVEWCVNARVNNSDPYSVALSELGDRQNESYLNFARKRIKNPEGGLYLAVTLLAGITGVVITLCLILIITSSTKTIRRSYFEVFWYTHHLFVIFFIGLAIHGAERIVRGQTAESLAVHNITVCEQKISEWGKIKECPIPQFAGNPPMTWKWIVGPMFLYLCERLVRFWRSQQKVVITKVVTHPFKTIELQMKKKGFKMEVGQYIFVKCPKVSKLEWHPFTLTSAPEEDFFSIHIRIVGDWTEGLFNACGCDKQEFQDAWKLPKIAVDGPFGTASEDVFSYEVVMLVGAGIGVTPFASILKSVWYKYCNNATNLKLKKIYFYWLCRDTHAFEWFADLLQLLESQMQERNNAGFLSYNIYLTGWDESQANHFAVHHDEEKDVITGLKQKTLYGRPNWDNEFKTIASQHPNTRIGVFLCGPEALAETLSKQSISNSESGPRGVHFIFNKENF
NADPH oxidase 3 (Homo sapiens), sequence (Q9HBY0 whole entry, looked up): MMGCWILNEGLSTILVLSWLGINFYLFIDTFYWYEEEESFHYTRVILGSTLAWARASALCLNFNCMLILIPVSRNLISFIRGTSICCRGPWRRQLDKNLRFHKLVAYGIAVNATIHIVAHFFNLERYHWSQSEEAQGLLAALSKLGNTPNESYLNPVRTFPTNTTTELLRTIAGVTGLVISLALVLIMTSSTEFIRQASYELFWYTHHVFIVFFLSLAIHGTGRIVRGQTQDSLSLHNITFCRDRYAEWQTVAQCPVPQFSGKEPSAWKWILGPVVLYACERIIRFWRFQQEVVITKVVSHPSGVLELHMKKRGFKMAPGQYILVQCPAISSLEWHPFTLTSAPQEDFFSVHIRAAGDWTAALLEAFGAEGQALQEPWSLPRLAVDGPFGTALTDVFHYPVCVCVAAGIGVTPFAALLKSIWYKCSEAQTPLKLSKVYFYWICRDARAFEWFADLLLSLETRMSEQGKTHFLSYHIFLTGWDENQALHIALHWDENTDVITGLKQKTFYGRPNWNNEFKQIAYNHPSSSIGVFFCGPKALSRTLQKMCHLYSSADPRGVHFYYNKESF

Compound	inhibition [1]	inhibition [2]	inhibition [3]
FC(F)(F)c1ccc2c(c1)Nc1ccccc1S2	20% (inactive)	10% (inactive)	10% (inactive)
c1ccc2c(c1)Nc1nc3ccccc3nc1N2	2% (inactive)	-24% (inactive)	-24% (inactive)
CN(C)c1ccc(NC(=O)Nc2ccc(OCc3ccccc3)cc2)cc1	32% (inactive)	52%	52%
COc1cc(-c2nc(-c3ccccc3)c(-c3ccccc3)[nH]2)ccc1O	-7% (inactive)	61%	61%
CN(C)c1ccc(/C=N/Nc2c(Cl)cncc2Cl)cc1	19% (inactive)	3% (inactive)	3% (inactive)
O=C(Oc1ccccc1N1CCCCC1)c1sc2ccccc2c1Cl	-3% (inactive)	3% (inactive)	3% (inactive)
Cc1cc(Cl)ccc1NC(=S)NNC(=S)Nc1ccc(F)cc1	6% (inactive)	25% (inactive)	25% (inactive)
